pIC50: −log10 of the molar value. Activity calls are given as the source filed them. No cut-off for these calls is given here.
Columns and labels:
T47D [1] = experiment: Induction of cell cycle arrest in human T47D cells at 5 umol/L preincubated for 24 hrs followed by extensive compound washout and subsequent culturing in compound-free media measured for 60 to 120 mins by immunofluorescence staining based analysis; assay type: functional; details: dose 5.0 µmol/L
Outline: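 T-47D cells were treated at 37°C with 5 µmol/L for 24 h, washed extensively, then cultured in DMEM with 10% FBS for 30, 60 and 120 min. α- and γ-tubulin were detected by immunofluorescence with DAPI, imaged at 400×. The control was a 24 h preincubation with 5 µmol/L RO-3306. One of 2 experiments.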

ZR-75-1 [2] = experiment: Cytotoxicity against human ZR-75-1 cells assessed as inhibition of cell viability incubated for 72 hrs by MTS assay; assay type: functional, cell-based
Outline: (§1)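 Untreated cells were seeded at 5,000 cells/well in 96-well plates and run as the control. They were exposed in triplicate for 72 h to graded doxorubicin, bleomycin, cisplatin, paclitaxel or methotrexate (nmol/L range). Viability was read by MTS assay and IC50 was calculated.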

T47D [3] = experiment: Cytotoxicity against human T47D cells assessed as inhibition of cell viability incubated for 72 hrs by MTS assay; assay type: functional, cell-based; outline: as §1
T47D [4] = experiment: Induction of polyploidy in human T47D cells at 5 uM incubated for 72 hrs by microscopic analysis; assay type: functional, cell-based
Outline: (§2)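 Cells stained with Hema-3 and photographed under a light microscope with CCD camera. Polyploid cells scored as percent of the population.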

ZR-75-1 [5] = experiment: Induction of polyploidy in human ZR-75-1 cells at 5 uM incubated for 72 hrs by microscopic analysis; assay type: functional, cell-based; outline: as §2
MCF7 = experiment: Induction of polyploidy in human MCF7 cells at 5 uM incubated for 72 hrs by microscopic analysis; assay type: functional, cell-based; outline: as §2
[6] = biological target: Hepatocyte growth factor receptor (Homo sapiens, UniProt P08581); experiment: Inhibition of MET (unknown origin)
Sequence of Hepatocyte growth factor receptor (P08581 whole entry): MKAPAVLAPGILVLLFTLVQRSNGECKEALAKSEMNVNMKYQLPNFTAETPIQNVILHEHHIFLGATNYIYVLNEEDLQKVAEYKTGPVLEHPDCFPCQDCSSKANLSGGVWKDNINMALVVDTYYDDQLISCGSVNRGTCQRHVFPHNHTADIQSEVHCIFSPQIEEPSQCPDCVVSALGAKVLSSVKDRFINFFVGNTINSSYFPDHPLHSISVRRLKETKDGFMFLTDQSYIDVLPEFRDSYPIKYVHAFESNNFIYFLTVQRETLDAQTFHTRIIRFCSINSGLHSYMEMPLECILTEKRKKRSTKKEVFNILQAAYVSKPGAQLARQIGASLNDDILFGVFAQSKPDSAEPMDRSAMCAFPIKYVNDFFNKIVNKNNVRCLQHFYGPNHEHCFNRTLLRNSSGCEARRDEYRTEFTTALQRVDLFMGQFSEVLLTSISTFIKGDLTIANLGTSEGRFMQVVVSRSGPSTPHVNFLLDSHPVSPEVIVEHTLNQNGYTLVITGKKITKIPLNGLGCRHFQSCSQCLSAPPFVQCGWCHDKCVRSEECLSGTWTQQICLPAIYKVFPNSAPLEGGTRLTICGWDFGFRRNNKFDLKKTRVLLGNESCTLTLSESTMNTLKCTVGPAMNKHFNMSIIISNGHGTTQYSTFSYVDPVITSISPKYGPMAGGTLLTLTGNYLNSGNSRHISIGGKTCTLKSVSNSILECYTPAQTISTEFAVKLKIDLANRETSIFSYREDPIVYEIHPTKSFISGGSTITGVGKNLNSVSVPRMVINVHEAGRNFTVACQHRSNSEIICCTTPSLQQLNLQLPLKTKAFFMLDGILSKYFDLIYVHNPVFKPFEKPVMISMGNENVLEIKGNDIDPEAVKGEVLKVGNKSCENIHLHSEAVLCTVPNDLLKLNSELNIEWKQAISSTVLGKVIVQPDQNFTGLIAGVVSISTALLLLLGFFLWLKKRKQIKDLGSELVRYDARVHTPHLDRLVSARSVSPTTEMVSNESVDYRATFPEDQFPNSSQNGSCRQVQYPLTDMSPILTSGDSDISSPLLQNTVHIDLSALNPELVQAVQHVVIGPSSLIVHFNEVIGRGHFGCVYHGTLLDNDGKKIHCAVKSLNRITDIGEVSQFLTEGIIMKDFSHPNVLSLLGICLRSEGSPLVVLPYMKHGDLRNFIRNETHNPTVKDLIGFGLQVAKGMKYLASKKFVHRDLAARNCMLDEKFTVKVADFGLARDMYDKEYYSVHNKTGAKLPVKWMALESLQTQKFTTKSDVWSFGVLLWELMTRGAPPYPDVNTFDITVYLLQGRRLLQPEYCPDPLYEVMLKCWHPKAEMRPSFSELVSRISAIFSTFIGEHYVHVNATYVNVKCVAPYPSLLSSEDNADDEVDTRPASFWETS

[7] = biological target: Macrophage-stimulating protein receptor (Homo sapiens, UniProt Q04912); experiment: Inhibition of RON (unknown origin)
Sequence of Macrophage-stimulating protein receptor (Q04912 25-304 limits assumed): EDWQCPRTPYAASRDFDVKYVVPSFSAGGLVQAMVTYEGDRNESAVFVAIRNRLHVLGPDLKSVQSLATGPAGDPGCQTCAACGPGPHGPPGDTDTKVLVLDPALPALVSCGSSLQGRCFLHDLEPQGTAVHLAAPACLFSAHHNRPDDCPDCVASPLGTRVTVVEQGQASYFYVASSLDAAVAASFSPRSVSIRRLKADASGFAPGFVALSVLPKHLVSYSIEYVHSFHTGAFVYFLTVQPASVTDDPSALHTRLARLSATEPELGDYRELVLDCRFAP
Sequence of Macrophage-stimulating protein receptor (Q04912 310-1400 limits assumed): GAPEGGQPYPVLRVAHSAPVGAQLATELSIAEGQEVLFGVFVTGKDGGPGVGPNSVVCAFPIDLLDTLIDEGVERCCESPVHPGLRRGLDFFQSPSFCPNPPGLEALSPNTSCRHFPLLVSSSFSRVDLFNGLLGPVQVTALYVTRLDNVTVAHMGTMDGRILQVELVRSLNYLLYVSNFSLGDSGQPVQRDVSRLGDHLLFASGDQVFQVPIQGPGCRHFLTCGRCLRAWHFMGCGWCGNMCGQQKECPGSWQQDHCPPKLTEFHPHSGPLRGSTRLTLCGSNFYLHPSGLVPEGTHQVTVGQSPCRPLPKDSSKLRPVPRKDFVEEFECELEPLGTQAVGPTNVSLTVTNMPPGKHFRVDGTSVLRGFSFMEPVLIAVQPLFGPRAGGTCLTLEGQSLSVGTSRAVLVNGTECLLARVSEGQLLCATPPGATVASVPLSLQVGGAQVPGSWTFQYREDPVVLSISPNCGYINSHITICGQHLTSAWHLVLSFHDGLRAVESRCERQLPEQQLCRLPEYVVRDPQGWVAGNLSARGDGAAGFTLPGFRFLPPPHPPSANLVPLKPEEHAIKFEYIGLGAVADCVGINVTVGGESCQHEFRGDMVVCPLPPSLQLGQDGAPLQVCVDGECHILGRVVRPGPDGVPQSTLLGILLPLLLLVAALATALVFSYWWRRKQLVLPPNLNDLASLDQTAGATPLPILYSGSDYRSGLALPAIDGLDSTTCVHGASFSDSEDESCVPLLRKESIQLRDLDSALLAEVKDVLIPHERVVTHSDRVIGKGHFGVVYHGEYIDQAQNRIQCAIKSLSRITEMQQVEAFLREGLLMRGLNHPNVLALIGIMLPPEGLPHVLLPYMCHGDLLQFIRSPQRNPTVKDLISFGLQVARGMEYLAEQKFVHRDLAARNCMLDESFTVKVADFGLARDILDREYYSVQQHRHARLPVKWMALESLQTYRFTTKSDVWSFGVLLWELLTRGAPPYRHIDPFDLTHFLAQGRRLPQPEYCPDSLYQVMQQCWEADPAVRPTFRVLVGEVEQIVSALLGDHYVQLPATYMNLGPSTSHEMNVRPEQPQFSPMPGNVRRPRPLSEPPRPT

O=C1N=C(NCc2cccs2)S/C1=C\c1ccc2ncccc2c1
Activity (T47D [1]): inactive

CC(=O)O[C@H]1C(=O)[C@@]2(C)[C@H]([C@H](OC(=O)c3ccccc3)[C@]3(O)C[C@H](OC(=O)[C@H](O)[C@@H](NC(=O)c4ccccc4)c4ccccc4)C(C)=C1C3(C)C)[C@]1(OC(C)=O)CO[C@@H]1C[C@@H]2O [PACLITAXEL]
pIC50 (ZR-75-1 [2]; Homo sapiens, ZR-75-1, 72 h): 8.21 | pIC50 (T47D [3]; Homo sapiens, T47D, 72 h): 8.40

Cc1[nH]c(/C=C2\C(=O)Nc3ccc(S(=O)(=O)Cc4c(Cl)cccc4Cl)cc32)c(C)c1C(=O)N1CCC[C@@H]1CN1CCCC1
Activity (T47D [4]): inactive | Activity (ZR-75-1 [5]): inactive | Activity (MCF7): inactive

COc1cccc2c1C(=O)c1c(O)c3c(c(O)c1C2=O)C[C@@](O)(C(=O)CO)C[C@@H]3O[C@H]1C[C@H](N)[C@H](O)[C@H](C)O1 [DOXORUBICIN]
pIC50 (ZR-75-1 [2]; Homo sapiens, ZR-75-1, 72 h): 6.34 | pIC50 (T47D [3]; Homo sapiens, T47D, 72 h): 6.58

CN(Cc1cnc2nc(N)nc(N)c2n1)c1ccc(C(=O)N[C@@H](CCC(=O)O)C(=O)O)cc1 [METHOTREXATE]
pIC50 (ZR-75-1 [2]; Homo sapiens, ZR-75-1, 72 h): 7.18 | pIC50 (T47D [3]; Homo sapiens, T47D, 72 h): 7.19

COc1ccc2c(Oc3ccc(NC(=O)c4c(C)n(CC(C)(C)O)n(-c5ccccc5)c4=O)cc3F)ccnc2c1
pIC50 [6]: 8.40 | pIC50 [7]: 8.05 | Activity (T47D [4]): inactive | Activity (ZR-75-1 [5]): inactive | Activity (MCF7): inactive

BLEOMYCIN
pIC50 (ZR-75-1 [2]; zr-75-1): 6.78 | pIC50 (T47D [3]; t47d): 6.89

Source: ChEMBL document CHEMBL5653613 (Mol Cancer Ther, 2013)
